Rpn11 inh: blocks the human proteasome subunit Rpn11 | O00487 | human 26S proteasome, Ub4-pepOG fluorescence polarization; 20S core pre-blocked with epoxomicin | inhibition, % at 20 µM | 360,000 tested, 0.59% active | AID 588493;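 active = inhibition at 20 µM, scaled to each plate's controls, above about 33%, limit read from the data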
Target sequence (O00487 whole entry, looked up): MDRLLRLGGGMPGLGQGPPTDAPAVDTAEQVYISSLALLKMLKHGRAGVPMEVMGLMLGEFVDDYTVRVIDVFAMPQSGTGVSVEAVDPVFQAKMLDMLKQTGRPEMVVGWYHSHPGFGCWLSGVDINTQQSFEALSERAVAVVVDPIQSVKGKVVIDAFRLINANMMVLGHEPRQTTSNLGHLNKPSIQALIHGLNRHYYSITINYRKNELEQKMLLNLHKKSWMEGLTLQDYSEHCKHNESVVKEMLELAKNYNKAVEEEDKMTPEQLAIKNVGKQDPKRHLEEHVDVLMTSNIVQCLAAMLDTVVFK
CSN inh: inhibitors of human CSN-mediated cullin deneddylation | Q92905 | 360,000 tested, 0.38% active | inhibition, % at 12.5 µM | AID 651999 | Purified CSN, SCF-Nedd8-OG deneddylation, fluorescence polarization;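 active = pattern-corrected inhibition above about 35%, with an unprinted fluorescence ratio check between 0.5 and 1.5, limit read from the data, passing the limit was not always enough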
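assay system = purified human Csn5 enzyme expressed in HEK293T cells | amount = 0.24 nM enzyme | buffer or medium = Tris/NaCl/DTT buffer, pH 7.5 | reagent = 10 nM SCFSkp2-Nedd8OG | compound = one concentration, 12.5 µM, 0.25% DMSO | times = 90 min reaction at room temperature | signal = FP | read-out basis = % inhibition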
PP1 inh: PP1-alpha (human) inhibition in PP5 counter-screen; P62136; purified PP1alpha, OMFP fluorescence; inhibition, % at 6.7 µM; 320,000 tested, 0.9% active; AID 2235;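 active = inhibition above the mean inhibition of all tested compounds plus 3 SD, computed separately for each screening campaign, cut at about 15% in these data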
Target sequence (P62136 whole entry, looked up): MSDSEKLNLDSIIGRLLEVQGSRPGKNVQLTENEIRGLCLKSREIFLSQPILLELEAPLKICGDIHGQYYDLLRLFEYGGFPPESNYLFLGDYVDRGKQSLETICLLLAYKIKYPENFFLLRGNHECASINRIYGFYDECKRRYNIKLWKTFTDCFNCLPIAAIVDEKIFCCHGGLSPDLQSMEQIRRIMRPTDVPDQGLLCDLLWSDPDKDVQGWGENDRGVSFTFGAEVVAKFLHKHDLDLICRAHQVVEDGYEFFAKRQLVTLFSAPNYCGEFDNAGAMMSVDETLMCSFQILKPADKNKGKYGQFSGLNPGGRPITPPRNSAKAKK
HNF4A DNA FP: change in binding of human HNF4 alpha to DNA | P41235 | HNF4a-FITC DNA binding, fluorescence polarization, 1 h | activity change, % at 10 µM | 360,000 tested, 0.3% active | AID 1224865; in the data active = activity change above about 30%, passing the limit was not always enough
NadD block: NadD (S. aureus) enzyme inhibition; purified NadD enzyme, colorimetric absorbance read-out; inhibition, % at 20 µM; 360,000 tested, 0.78% active; AID 602399; in the data active = inhibition above about 26%
TPT1 inh: inhibitors of Candida albicans tRNA 2'-phosphotransferase TPT1; AID 1962; recombinant caTPT1, FP RNA substrate dephosphorylation; inhibition, % at 5 µM; 300,000 tested, 0.81% active;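 active = inhibition above the mean of all tested compounds plus 3 SD, set per screening campaign, cut at about 24% in these data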
PP1 inh confirm: human PP1 phosphatase inhibition, confirmation | inhibition, % at 6.7 µM | 1,900 tested, 52% active | shares compounds with PP1 inh | AID 2358 | purified PP1alpha, OMFP substrate fluorescence;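 active = mean PP1 inhibition above a set limit taken from the earlier primary screen, cut at about 15% in these data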
PP5 inh counter: inhibits human PP5 phosphatase in PP1 counter-screen. 1,900 tested, 4% active. inhibition, % at 6.7 µM. purified PP5c, OMFP fluorescence. AID 2360. shares compounds with PP1 inh;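 active = mean PP5 inhibition over triplicate wells above about 9.5% taken from the earlier PP1 screen, limit read from the data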
Numbers stand for hits; 0 = inactive; - = no result given. In the library only some 2.7% were active in any assay of this set; here they are far more common.

SMILES | Rpn11 inh | CSN inh | PP1 inh | HNF4A DNA FP | NadD block | TPT1 inh | PP1 inh confirm | PP5 inh counter
COc1cccc(C(=O)Nc2ccc(NC(=O)C3CC=CCC3C(=O)O)cc2)c1 (centres undefined) | 0 | 0 | 0 | 0 | 0 | 0 | - | -
CCOc1ccc(-c2cc(C(=O)NCCCn3ccnc3)c3cc(Br)ccc3n2)cc1 | 0 | 0 | 21.0 | 0 | 0 | 0 | 0 | 0
COc1ccccc1C1C2=C(N=c3s/c(=C/c4cccc(OCC(=O)O)c4)c(=O)n31)c1ccccc1CC2 (centres undefined) | 0 | 0 | 19.8 | 0 | 0 | 0 | 19.3 | 0
O=C(NCCN1CCCC1)c1ccc(Cn2c(=S)[nH]c3cc4c(cc3c2=O)OCO4)cc1 | 0 | 0 | 0 | 0 | 0 | 0 | - | -
O=C(CN1C(=O)NC2(CCCC2)C1=O)N1CCN(c2ccccc2O)CC1 | 0 | 0 | 18 | 0 | 0 | 0 | 0 | 0
COc1ccc(C(=O)CSc2nnc(CNc3ccc(C)cc3C)n2Cc2ccco2)cc1 | 0 | 0 | 23 | 0 | 0 | 0 | 0 | 0
O=C(Nc1cccc(S(=O)(=O)NC2=NCCCCC2)c1)c1cc(-c2ccncc2)nc2ccccc12 | 0 | 0 | 0 | 0 | 0 | 0 | - | -
Oc1c(CN2CCN(c3ccccc3)CC2)cc(Br)c2cccnc12 | 0 | 0 | 28.8 | 0 | 0 | 0 | 32.4 | 0
CCOC(=O)c1c(CSc2ccc(CC)cc2)oc2ccc(O)c(CN(C)C)c12 | 0 | 0 | 18 | 0 | 0 | 0 | 0 | 0
COc1cc(/C=C2/SC(=S)NC2=O)ccc1OS(=O)(=O)c1ccc(C)cc1 | 0 | 0 | 26 | 0 | 0 | 0 | 31 | 0
CCSc1ccc([C@@H]2[C@@H]3C(=O)N(CC)C(=O)[C@@H]3[C@]3(C(=O)OC)CCCCN23)cc1 | 0 | 0 | 0 | 0 | 0 | 0 | - | -
Cc1cccc(Nc2nnc(SCC(=O)c3ccc(Br)s3)s2)c1C | 0 | 0 | 21 | 0 | 0 | 0 | 21 | 0
Cc1cc(C(=O)COc2cccnc2[N+](=O)[O-])c(C)n1Cc1cccs1 | 0 | 0 | 18.2 | 0 | 0 | 0 | 0 | 0
CN1/C(=C\C(=S)NC(=O)c2ccc([N+](=O)[O-])cc2)C(C)(C)c2ccccc21 | 0 | 0 | 0 | 0 | 0 | 0 | - | -
CCOC(=O)c1c(NC(=O)CSc2nnc3c(n2)[nH]c2ccccc23)sc2c1CCN(C)C2 | 0 | 0 | 18 | 0 | 0 | 0 | 0 | 0
Cc1nc2ccccc2c(=O)n1/N=C/c1cc(Br)ccc1O | 0 | 0 | 0 | 0 | 0 | 0 | - | -
Cc1ccc(OCC(=O)Nc2cccc(S(=O)(=O)N3CCCCCC3)c2)cc1C | 0 | 0 | 0 | 0 | 0 | 0 | - | -
CCCCCCCCCCCCCCCC[N+](C)(C)CC | 0 | 0 | 20 | 0 | 0 | 0 | 0 | 0
Fc1ccc(Nc2nc(NCc3ccco3)c3ccccc3n2)cc1 | 0 | 0 | 20 | 0 | 0 | 0 | 0 | 0
CCCCCCC[C@H](N)[C@H](O)C(=O)N(C)[C@@H](CCS(C)=O)C(=O)N[C@@H](Cc1ccc(O)cc1)C(=O)N[C@@H](Cc1ccc(O)cc1)C(=O)O (some centres undefined) | 0 | 0 | 95 | 0 | 0 | 0 | 95 | 86
COc1ccc(CCN2CC(=O)NC(=O)C2)cc1OC | 0 | 0 | - | 0 | 0 | - | - | -
CCCCN(CCCC)S(=O)(=O)c1ccc(C(=O)Nc2nnc(CSC)o2)cc1 | 0 | 0 | 27.3 | 0 | 0 | 0 | 29.3 | 0
O=C(CSc1nc2ccc(NC(=O)CSc3nnnn3Cc3ccccc3)cc2s1)Nc1ccccc1 | 0 | 0 | 22 | 0 | 0 | 0 | 0 | 0
c1ccc2cc(N3CCCCC3)ccc2c1 | 0 | 0 | - | 0 | 0 | - | - | -
Cc1cccc(N2C(S)=C(C#N)C(=O)NC2c2ccco2)c1 (centres undefined) | 0 | 0 | 0 | 0 | 0 | 0 | - | -
SMILES | Rpn11 inh | CSN inh | PP1 inh | HNF4A DNA FP | NadD block | TPT1 inh | PP1 inh confirm | PP5 inh counter
CCN(CC)CCNC(=O)C(=O)Nc1cc2c3c(c1)CCN3C(=O)CC2 | 0 | 0 | 18 | 0 | 0 | 0 | 0 | 0
CC1CCN(C(=O)c2[nH]cnc2C(=O)N2CCN(c3ccccc3)CC2)CC1 | 0 | 0 | 0 | 0 | 0 | - | - | -
COc1ccc(C)cc1-n1nnnc1SC(C)C(=O)NC1CCCC1 (centres undefined) | 0 | 0 | - | 0 | 0 | - | - | -
CCc1ccc(S(=O)(=O)/N=C2\C=C(Nc3ccc(C(=O)O)cc3)C(=O)c3ccccc32)cc1 | 0 | 0 | 15.2 | 0 | 0 | 0 | 16.4 | 43.7
CSCCC(NC(=O)COc1ccccc1)C(=O)OCC(=O)c1ccccc1 (centres undefined) | 0 | 0 | 60 | 0 | 0 | 0 | 0 | 0
CC1CCCC(NC(=O)CN2C(=O)NC(c3ccccc3)(c3ccccc3)C2=O)C1C (centres undefined) | 0 | 0 | - | 0 | 0 | - | - | -
COc1cc(/C=C2\SC(=S)N(CCCCC(=O)O)C2=O)ccc1OS(=O)(=O)c1ccc(C)cc1 | 0 | 0 | 31 | 0 | 0 | 0 | 29 | 0
CC1=C(C(=O)N2CCOCC2)CC(CC(=O)NCC2CCCCC2)C(=O)N1CCC1=CCCCC1 (centres undefined) | 0 | 0 | - | 0 | 0 | - | - | -
COc1cccc(/C=N/NC(=O)N/N=C/c2cccc(OC)c2O)c1O | 0 | 0 | 21 | 0 | 0 | 0 | 16 | 0
CC(=O)NC1C(=O)N(CCN2CCOCC2)c2ccc(Br)cc21 (centres undefined) | 0 | 0 | 38 | 0 | 0 | 0 | 38 | 0
O=C(Cc1ccc(Cl)cc1)Nc1ccc(-c2cc3ccccc3oc2=O)c(Cl)c1 | 0 | 0 | 23 | 0 | 0 | 0 | 24 | 0
CC1=NN(c2nc3ccccc3[nH]2)C(=O)/C1=C/N(C)C | 0 | 0 | 23.3 | 0 | 0 | 0 | 0 | 0
COc1ccc(-c2nc(NC(=O)c3ccc(OCC(=O)Nc4ccc(F)cc4)c(OC)c3)sc2C)cc1 | 0 | 0 | 0 | 0 | 0 | 0 | - | -
Cc1ccc(S(=O)(=O)CCC(=O)OCC(=O)c2ccc(F)cc2)cc1 | 0 | 0 | 31 | 0 | 0 | 0 | 0 | 0
O=C(Nc1ccccc1)Nc1sccc1-c1nc2ccccc2s1 | 0 | 0 | 0 | 0 | 0 | 0 | - | -
O=C(Nc1cc(S(=O)(=O)N2CCOCC2)ccc1O)c1ccc(S(=O)(=O)N2CCCCC2)cc1 | 0 | 0 | - | 0 | 0 | - | - | -
CN(C)S(=O)(=O)c1cccc(C(=O)Nc2cc(S(=O)(=O)N3CCOCC3)ccc2N2CCCC2)c1 | 0 | 0 | - | 0 | 0 | - | - | -
COc1ccccc1/C=C1\SC(N2CCC(C)CC2)=NC1=O | 0 | 0 | 0 | 0 | 0 | 0 | - | -
CCOC(=O)c1c(N2C(=O)Nc3cc(Cl)c(Cl)cc3N2O)sc2c1CCCCC2 | 0 | 0 | 19.5 | 0 | 0 | 0 | 17.4 | 0
Cc1cc(C(=O)CSc2nn(-c3ccccc3)c(=S)s2)c(C)n1Cc1ccco1 | 0 | 0 | 20 | 0 | 0 | 0 | 0 | 0
COc1ccccc1NC(=O)C1CCCN1C(=O)Nc1ccc(F)cc1 (centres undefined) | 0 | 0 | 0 | 0 | 0 | 0 | - | -
C/C(=N/NC(=O)c1cc2ccccc2cc1O)C1C(=O)c2ccccc2C1=O | 0 | 0 | 24 | 0 | 0 | 0 | 17 | 0
Cc1cc(C)c(CN2CCN(CCCn3ccc(NC(=O)OCc4ccccc4)nc3=O)CC2)c(C)c1 | 0 | 0 | - | 0 | 0 | - | - | -
COc1ccccc1NC(=O)Nc1nc(CC(=O)Nc2cccc(F)c2)cs1 | 0 | 0 | 0 | 0 | 0 | 0 | - | -
